In PubChem BioAssay AID540305 (Sanford-Burnham Center for Chemical Genomics, 2011):
The source made the active and inactive calls.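 Rule for the calls: active = mean EC50 at or below 20 µM; inactive = the rest.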

target: CHO-XBP1 luciferase reporter, IRE1-XBP1 activation, luminescence; assay: IRE1-XBP1 adaptive UPR arm activators, SAR follow-up, counter-screen for UPR apoptotic arm activator project, CHO-XBP1 cells, luminescence (AID 540305)
Method in brief: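 Medium – F12 plus 10% FBS · System – CHO cells with IRE1-XBP1 luciferase reporter · Amount – 1000 cells/well · Benchmarks – 10 µg/mL tunicamycin versus DMSO only · Detection – luciferase luminescence using Steady-Glo reagent · Times – overnight plating, 6 h compound treatment at 37 °C · Dosing – dose series, DMSO ≤1%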

| Compound | EC50 |
| --- | --- |
| O=C(Nc1ccc(C(=O)N2CCOCC2)cc1)c1ccco1 | > 80 µM (inactive) |
| CC1(C)CCN(S(=O)(=O)c2ccc(NC(=O)c3ccc([N+](=O)[O-])o3)cc2)CC1 | > 80 µM (inactive) |
| O=C(Nc1ccc(S(=O)(=O)N2CCOCC2)cc1)c1ccc([N+](=O)[O-])cc1 | > 80 µM (inactive) |
| O=C(Nc1ccc(S(=O)(=O)c2ccccc2)cc1)c1ccc([N+](=O)[O-])o1 | > 80 µM (inactive) |
| O=C(Nc1nc2c(F)cc(F)cc2s1)c1ccncc1 | > 80 µM (inactive) |
| O=C(Nc1ccc(S(=O)(=O)N2CCOCC2)cc1)c1ccc([N+](=O)[O-])s1 | > 80 µM (inactive) |
| O=C(Nc1ccc(S(=O)(=O)N2CCOCC2)cc1)c1ccc(Br)o1 | > 80 µM (inactive) |
| O=C(Nc1ccc(S(=O)(=O)N2CCNCC2)cc1)c1ccc([N+](=O)[O-])o1 | > 80 µM (inactive) |
| O=C(Nc1cccc(S(=O)(=O)N2CCOCC2)c1)c1ccco1 | > 80 µM (inactive) |
| O=C(Nc1ccc(S(=O)(=O)N2CCOCC2)cc1)c1ccccc1 | > 80 µM (inactive) |
| O=C(Nc1ccc(S(=O)(=O)N2CCCCC2)cc1)c1ccc([N+](=O)[O-])o1 | > 80 µM (inactive) |
| CC1CN(S(=O)(=O)c2ccc(NC(=O)c3ccco3)cc2)CC(C)O1 (stereo unspecified) | > 80 µM (inactive) |
| O=C(Nc1nc2c(F)cc(F)cc2s1)c1cccnc1 | > 80 µM (inactive) |
| O=C(Nc1nc2ccccc2s1)c1cccnc1 | > 80 µM (inactive) |
| Cc1ccc(C(=O)Nc2ccc(S(=O)(=O)N3CCOCC3)cc2)o1 | > 80 µM (inactive) |
| Cc1cc(C)c2nc(NC(=O)c3ccccn3)sc2c1 | > 80 µM (inactive) |

| Compound | EC50 |
| --- | --- |
| O=C(Nc1nc2ccc(F)cc2s1)c1ccccn1 | > 80 µM (inactive) |
| O=C(Nc1ccc(S(=O)(=O)N2CCC(O)CC2)cc1)c1ccc([N+](=O)[O-])o1 | > 80 µM (inactive) |
| O=C(Nc1ccc(S(=O)(=O)N2CCOCC2)cc1)c1ccco1 | > 80 µM (inactive) |
| O=C(Nc1ccc(S(=O)(=O)N2CCOCC2)cc1)c1ccc([N+](=O)[O-])o1 | > 80 µM (inactive) |
| O=C(Nc1nc2ccccc2s1)c1ccncc1 | > 80 µM (inactive) |
| O=C(Nc1nc2ccccc2s1)c1ccccn1 | > 80 µM (inactive) |
| O=C(Nc1ccc(S(=O)(=O)N2CCOCC2)cc1)c1cccs1 | > 80 µM (inactive) |
| O=C(Nc1nc2c(F)cc(F)cc2s1)c1ccccn1 | > 80 µM (inactive) |
| O=C(Nc1ccc(S(=O)(=O)N2CCCC2)cc1)c1ccc([N+](=O)[O-])o1 | > 80 µM (inactive) |
| CC1CCN(S(=O)(=O)c2ccc(NC(=O)c3ccc([N+](=O)[O-])o3)cc2)CC1 | > 80 µM (inactive) |
| O=C(Nc1nc2c(F)cccc2s1)c1ccccn1 | > 80 µM (inactive) |
| O=C(Nc1nc2c(Cl)cc(Cl)cc2s1)c1ccccn1 | > 80 µM (inactive) |
| O=C(Nc1ccc(S(=O)(=O)C2CCCCC2)cc1)c1ccc([N+](=O)[O-])o1 | > 80 µM (inactive) |
| O=C(Nc1nc2c(F)cc(F)cc2s1)c1ccccc1 | > 80 µM (inactive) |
| Fc1cc(F)c2nc(NCc3ccccn3)sc2c1 | > 80 µM (inactive) |
